Reference: ChEMBL document CHEMBL1151934, “Exploration and optimization of substituted triazolothiadiazines and triazolopyridazines as PDE4 inhibitors” (Bioorg Med Chem Lett, 2009)
Calls of active or inactive are those of the source. The rule behind the calls is not given here.

Legend:
[1] = Intrinsic clearance in rat microsomes; type: ADME, Microsome
[2] = Metabolic stability in rat assessed as half life; type: ADME, organism-based; settings: in vivo
[3] = target: 3',5'-cyclic-AMP phosphodiesterase 4A (Homo sapiens, UniProt P27815); test: Inhibition of human PDE4A by IMAP fluorescence polarization technology
[4] = target: Beta-2 adrenergic receptor (Homo sapiens) (UniProt P07550); test: Inhibition of beta2 adrenergic receptor expressed in HEK293 cells co-transfected with PKA fragments Reg-F[1] and cat-F[2]-fused renilla luciferase assessed as effect on receptor regulated increase in cAMP accumulation at 10 uM after 30 mins by protein-fragment complementation assay; type: functional, cell-based
Outline: (§1)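 Stable β2AR-HEK293 cells grown in DMEM with 10% fetal bovine serum and transiently transfected with the Rluc PCA PKA reporter. Compounds added 48 h after transfection. Medium exchanged for PBS and bioluminescence read on a luminometer immediately after treatment.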

[5] = target: Beta-2 adrenergic receptor (Homo sapiens) (UniProt P07550); test: (§2) Inhibition of beta2 adrenergic receptor expressed in HEK293 cells co-transfected with PKA fragments Reg-F[1] and cat-F[2]-fused renilla luciferase assessed as effect on receptor regulated increase in cAMP accumulation at 100 uM after 30 mins by protein-fragment complementation assay; type: functional, cell-based; outline: as §1
[6] = target: Dual specificity calcium/calmodulin-dependent 3',5'-cyclic nucleotide phosphodiesterase 1A (Homo sapiens) (UniProt P54750); test: Inhibition of PDE1A at 10 uM
[7] = target: T1, Dual specificity calcium/calmodulin-dependent 3',5'-cyclic nucleotide phosphodiesterase 1B (Homo sapiens, UniProt Q01064); test: Inhibition of PDE1B at 10 uM
[8] = target: T2, Dual specificity calcium/calmodulin-dependent 3',5'-cyclic nucleotide phosphodiesterase 1C (Homo sapiens, UniProt Q14123); test: Inhibition of PDE1C at 10 uM
[9] = target: cGMP-dependent 3',5'-cyclic phosphodiesterase (Homo sapiens) (UniProt O00408); test: Inhibition of PDE2A at 10 uM
[10] = target: T3, cGMP-inhibited 3',5'-cyclic phosphodiesterase 3A (Homo sapiens, UniProt Q14432); test: Inhibition of PDE3A at 10 uM
[11] = target: cGMP-specific 3',5'-cyclic phosphodiesterase (Homo sapiens) (UniProt O76074); test: Inhibition of PDE5A1 at 10 uM
[12] = target: T4, High affinity 3',5'-cyclic-AMP phosphodiesterase 7A (Homo sapiens, UniProt Q13946); test: Inhibition of PDE7A at 10 uM
[13] = target: T5, 3',5'-cyclic-AMP phosphodiesterase 7B (Homo sapiens, UniProt Q9NP56); test: Inhibition of PDE7B at 10 uM
[14] = Inhibition of PDE4A1A
[15] = Inhibition of PDE4 expressed in HEK293 cells coexpressing G-protein coupled receptor and cyclic nucleotide gated ion channel by fluorescence assay; type: cell-based
Outline: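 PDE4-expressing reporter cells plated at 1000 cells/well in DMEM with penicillin/streptomycin and 2%, 5%, 10% or 20% fetal calf serum, 12 hr at 37 °C, 5% CO₂. Membrane potential dye 1 hr at room temperature, then compound pin-transferred from DMSO serial dilutions (final DMSO under 0.5%). Tested in duplicate.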

[16] = target: Beta-2 adrenergic receptor (Homo sapiens) (UniProt P07550); test: as §2, with “PKA activation” for “increase in cAMP accumulation”, “assay in presence of inverse agonist ICI-118551” for “assay”; type: functional, cell-based; outline: as §1
[17] = target: cAMP and cAMP-inhibited cGMP 3',5'-cyclic phosphodiesterase 10A (Homo sapiens, UniProt Q9Y233); test: Inhibition of PDE10A1
[18] = target: T2, Dual specificity calcium/calmodulin-dependent 3',5'-cyclic nucleotide phosphodiesterase 1C; test: Inhibition of PDE1C
[19] = target: T4, High affinity 3',5'-cyclic-AMP phosphodiesterase 7A; test: Inhibition of PDE7A
[20] = target: T5, 3',5'-cyclic-AMP phosphodiesterase 7B; test: Inhibition of PDE7B
[21] = target: Beta-2 adrenergic receptor (Homo sapiens) (UniProt P07550); test: Inhibition of beta2 adrenergic receptor expressed in HEK293 cells co-transfected with PKA fragments Reg-F[1] and cat-F[2]-fused renilla luciferase assessed as effect on receptor regulated PKA activation at 100 uM after 30 mins by protein-fragment complementation assay; type: cell-based; outline: as §1
[22] = target: T1, Dual specificity calcium/calmodulin-dependent 3',5'-cyclic nucleotide phosphodiesterase 1B
[23] = target: Beta-2 adrenergic receptor (Homo sapiens) (UniProt P07550); test: Inhibition of beta2 adrenergic receptor expressed in HEK293 cells co-transfected with PKA fragments Reg-F[1] and cat-F[2]-fused renilla luciferase assessed as dissociation of PKA fragments after 2 mins by real time kinetic study relative to inverse agonist ICI-118551; type: functional, cell-based
Outline: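 Stable β2AR-HEK293 cells grown in DMEM with 10% fetal bovine serum and transiently transfected with plasmids carrying the Rluc PCA PKA reporter (FuGENE-6). Cells were treated with compounds 48 h after transfection. Immediately after treatment, the medium was exchanged for PBS and bioluminescence was read on a luminometer.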

[24] = target: T3, cGMP-inhibited 3',5'-cyclic phosphodiesterase 3A
[25] = target: cGMP-inhibited 3',5'-cyclic phosphodiesterase 3B (Homo sapiens, UniProt Q13370)

T4 sequence (Q13946 whole entry): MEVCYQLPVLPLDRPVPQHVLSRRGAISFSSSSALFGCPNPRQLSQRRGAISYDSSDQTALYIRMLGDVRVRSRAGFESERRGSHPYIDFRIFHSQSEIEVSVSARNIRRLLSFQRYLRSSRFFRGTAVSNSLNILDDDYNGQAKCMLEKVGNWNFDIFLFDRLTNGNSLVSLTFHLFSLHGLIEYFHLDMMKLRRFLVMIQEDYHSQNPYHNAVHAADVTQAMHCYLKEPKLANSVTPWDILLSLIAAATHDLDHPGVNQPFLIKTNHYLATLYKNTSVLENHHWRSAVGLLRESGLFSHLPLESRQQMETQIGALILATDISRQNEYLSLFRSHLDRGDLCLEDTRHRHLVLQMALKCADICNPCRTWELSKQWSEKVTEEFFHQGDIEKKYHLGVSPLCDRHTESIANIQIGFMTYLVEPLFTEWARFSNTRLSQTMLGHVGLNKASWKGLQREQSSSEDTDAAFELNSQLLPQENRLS
Chain of 3',5'-cyclic-AMP phosphodiesterase 4A (P27815 whole entry, the tested form may be a part): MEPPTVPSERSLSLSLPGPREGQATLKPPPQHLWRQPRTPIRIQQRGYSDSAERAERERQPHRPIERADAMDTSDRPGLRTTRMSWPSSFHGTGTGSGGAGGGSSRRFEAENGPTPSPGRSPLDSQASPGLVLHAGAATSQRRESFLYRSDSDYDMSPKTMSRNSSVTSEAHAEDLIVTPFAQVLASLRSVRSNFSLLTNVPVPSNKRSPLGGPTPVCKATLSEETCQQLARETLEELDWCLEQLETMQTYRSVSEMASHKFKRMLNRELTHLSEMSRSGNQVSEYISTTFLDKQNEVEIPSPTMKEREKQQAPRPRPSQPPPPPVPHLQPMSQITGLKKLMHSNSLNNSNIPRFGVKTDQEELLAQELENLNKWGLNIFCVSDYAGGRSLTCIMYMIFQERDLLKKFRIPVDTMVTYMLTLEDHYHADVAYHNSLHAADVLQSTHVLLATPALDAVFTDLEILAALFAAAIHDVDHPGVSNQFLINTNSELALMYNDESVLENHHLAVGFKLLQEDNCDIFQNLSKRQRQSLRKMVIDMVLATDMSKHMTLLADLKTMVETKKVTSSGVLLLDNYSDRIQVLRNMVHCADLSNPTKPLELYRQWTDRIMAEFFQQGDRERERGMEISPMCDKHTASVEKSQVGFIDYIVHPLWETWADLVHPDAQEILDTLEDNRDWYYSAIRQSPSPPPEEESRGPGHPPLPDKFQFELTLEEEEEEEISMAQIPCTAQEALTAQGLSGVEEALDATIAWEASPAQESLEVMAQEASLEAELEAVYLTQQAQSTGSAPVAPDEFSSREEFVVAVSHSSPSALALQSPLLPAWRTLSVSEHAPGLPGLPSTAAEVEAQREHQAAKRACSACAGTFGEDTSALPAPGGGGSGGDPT
Chain of Beta-2 adrenergic receptor (Homo sapiens) (P07550 whole entry, looked up, the tested form may be a part): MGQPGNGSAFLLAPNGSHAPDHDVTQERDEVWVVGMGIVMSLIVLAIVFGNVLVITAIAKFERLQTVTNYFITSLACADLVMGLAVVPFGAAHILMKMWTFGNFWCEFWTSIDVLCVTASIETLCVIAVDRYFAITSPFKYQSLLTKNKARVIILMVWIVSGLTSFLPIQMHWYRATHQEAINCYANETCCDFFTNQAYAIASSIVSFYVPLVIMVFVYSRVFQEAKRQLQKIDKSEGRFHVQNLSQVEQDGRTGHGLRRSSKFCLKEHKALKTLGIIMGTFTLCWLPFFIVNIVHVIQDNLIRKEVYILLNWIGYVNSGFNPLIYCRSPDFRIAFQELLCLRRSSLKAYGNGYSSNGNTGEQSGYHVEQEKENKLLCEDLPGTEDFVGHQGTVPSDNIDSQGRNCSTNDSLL
T3 sequence (Q14432 whole entry): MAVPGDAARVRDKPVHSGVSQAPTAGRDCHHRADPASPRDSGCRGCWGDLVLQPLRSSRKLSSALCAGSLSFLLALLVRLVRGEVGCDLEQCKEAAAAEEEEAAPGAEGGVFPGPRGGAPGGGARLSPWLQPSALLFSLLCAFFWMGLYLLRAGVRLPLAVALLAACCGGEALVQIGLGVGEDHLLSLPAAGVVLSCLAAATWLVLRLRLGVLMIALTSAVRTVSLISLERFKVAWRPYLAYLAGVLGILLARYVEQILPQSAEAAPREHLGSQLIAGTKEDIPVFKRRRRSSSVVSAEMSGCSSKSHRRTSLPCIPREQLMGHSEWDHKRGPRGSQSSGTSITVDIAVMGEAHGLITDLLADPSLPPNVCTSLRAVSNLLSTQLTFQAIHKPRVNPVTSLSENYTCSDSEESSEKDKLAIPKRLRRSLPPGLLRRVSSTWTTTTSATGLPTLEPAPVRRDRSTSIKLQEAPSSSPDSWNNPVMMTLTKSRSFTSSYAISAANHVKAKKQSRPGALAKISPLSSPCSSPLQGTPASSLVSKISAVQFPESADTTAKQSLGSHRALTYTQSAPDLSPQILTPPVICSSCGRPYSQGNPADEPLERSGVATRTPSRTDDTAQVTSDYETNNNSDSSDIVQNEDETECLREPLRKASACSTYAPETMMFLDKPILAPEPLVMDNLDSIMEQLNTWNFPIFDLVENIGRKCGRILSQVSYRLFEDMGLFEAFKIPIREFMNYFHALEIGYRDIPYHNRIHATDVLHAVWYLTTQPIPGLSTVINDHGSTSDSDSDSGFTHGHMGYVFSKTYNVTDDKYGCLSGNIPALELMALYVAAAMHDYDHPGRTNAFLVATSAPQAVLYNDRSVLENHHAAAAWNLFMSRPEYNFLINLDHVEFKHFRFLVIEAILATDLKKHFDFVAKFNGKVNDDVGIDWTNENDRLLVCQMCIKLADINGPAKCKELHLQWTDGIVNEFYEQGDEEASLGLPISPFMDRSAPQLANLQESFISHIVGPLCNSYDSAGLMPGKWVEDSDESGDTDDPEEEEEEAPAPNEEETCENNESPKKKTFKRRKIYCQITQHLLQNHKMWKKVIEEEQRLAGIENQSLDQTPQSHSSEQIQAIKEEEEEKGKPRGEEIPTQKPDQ
T1 sequence (Q01064 whole entry): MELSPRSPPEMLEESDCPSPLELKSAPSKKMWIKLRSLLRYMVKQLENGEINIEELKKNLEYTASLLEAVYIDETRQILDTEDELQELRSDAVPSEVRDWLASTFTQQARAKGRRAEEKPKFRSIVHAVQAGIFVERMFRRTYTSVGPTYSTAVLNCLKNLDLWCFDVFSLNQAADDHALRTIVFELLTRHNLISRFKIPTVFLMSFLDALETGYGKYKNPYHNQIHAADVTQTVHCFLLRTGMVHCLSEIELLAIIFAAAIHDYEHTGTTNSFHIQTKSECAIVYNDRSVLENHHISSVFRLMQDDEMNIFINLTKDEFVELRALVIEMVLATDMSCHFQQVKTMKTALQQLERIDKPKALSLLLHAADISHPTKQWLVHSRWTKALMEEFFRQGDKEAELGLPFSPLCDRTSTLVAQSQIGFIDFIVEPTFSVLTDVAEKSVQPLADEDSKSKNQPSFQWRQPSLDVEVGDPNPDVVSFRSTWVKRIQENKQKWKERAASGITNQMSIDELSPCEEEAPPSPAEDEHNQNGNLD
T2 sequence (Q14123 whole entry): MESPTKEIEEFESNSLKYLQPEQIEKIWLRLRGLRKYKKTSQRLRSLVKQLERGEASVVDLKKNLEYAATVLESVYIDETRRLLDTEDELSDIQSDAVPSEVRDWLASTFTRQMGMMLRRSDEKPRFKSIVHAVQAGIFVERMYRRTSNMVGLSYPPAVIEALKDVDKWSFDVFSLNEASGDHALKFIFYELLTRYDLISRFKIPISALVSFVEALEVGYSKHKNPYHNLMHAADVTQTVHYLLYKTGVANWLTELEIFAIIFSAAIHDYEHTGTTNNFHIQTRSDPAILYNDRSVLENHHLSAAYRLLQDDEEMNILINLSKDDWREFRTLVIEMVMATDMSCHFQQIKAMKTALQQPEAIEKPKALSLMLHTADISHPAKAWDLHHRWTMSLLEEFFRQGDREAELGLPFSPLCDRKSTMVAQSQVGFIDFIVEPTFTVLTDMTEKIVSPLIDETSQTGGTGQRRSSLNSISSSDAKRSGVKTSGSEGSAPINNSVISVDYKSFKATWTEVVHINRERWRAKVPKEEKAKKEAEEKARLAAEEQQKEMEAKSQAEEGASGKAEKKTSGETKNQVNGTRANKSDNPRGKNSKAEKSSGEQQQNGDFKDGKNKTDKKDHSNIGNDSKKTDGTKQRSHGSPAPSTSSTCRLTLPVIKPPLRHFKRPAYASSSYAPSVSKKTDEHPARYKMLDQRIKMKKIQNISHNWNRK
T5 sequence (Q9NP56 whole entry): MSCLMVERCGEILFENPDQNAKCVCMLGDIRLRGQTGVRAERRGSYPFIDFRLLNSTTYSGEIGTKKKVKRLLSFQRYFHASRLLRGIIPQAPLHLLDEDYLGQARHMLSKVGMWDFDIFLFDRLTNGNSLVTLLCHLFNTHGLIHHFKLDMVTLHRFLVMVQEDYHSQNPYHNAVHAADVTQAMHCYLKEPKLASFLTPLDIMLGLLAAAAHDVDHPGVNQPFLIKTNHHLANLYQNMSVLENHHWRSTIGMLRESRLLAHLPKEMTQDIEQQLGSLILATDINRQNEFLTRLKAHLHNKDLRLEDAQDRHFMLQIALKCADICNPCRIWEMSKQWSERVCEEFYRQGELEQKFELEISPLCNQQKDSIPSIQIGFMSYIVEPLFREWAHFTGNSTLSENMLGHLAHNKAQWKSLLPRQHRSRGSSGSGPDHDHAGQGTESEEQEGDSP

With COc1ccc(OC)c(-c2nnc3n2N=C(c2ccc(OC)c(OCC4CC4)c2)CS3)c1 the microsomal CLint [1] was > 300 µL/min/mg and the half-life [2] was 3 min.

With COc1ccc(C2=Nn3c(nnc3-c3ccccc3F)SC2)cc1OC1CCCC1 the IC50 [3] was 33 nM.

For COc1ccc(C2=Nn3c(nnc3-c3ccccc3Cl)SC2)cc1OCC1CC1, the IC50 [3] was 21 nM.

COc1ccc(C2=Nn3c(nnc3-c3ccccc3OC)SC2)cc1OC1CCCC1 gave an IC50 [3] of 32 nM.

Work on COc1ccc(C2=Nn3c(nnc3-c3ccccc3OC)SC2)cc1OCC1CC1 yielded an IC50 [3] of 35 nM.

In the case of COc1ccc(OC)c(-c2nnc3ccc(-c4ccc(OC)c(O[C@@H]5CCOC5)c4)nn23)c1, the inhibition [4] is reported as “Active”, the inhibition [5] is reported as “Active” and the inhibition [6] is reported as 32%. It also gave an inhibition [7] of 56%, an inhibition [8] of 74% and an inhibition [9] of 54%. For the same compound, the inhibition [10] was 54%, the inhibition [11] was 51% and the inhibition [12] was 59%. The inhibition [13] was 35%, the microsomal CLint [1] was > 300 µL/min/mg and the half-life [2] was 3 min. For the same compound, the IC50 [14] was 0.6 nM and the EC50 [15] was 34.2 nM.

With COc1ccc(C2=Nn3c(nnc3-c3ccccc3F)SC2)cc1O[C@@H]1CCOC1 the IC50 [3] was 8.6 nM.

In the case of COc1ccc(OC)c(-c2nnc3n2N=C(c2ccc(OC)c(OC4CCCC4)c2)CS3)c1, the microsomal CLint [1] is reported as > 300 µL/min/mg and the half-life [2] is reported as 3 min.

Compound FC(F)Oc1ccc(C2=Nn3c(nnc3-c3ccccc3Cl)SC2)cc1OCC1CC1 has an IC50 [3] of 37 nM.

Work on COc1ccccc1-c1nnc2n1N=C(c1ccc(OC(F)F)c(OCC3CC3)c1)CS2 yielded an IC50 [3] of 35 nM.

With COc1ccc(C2=Nn3c(nnc3-c3ccccc3OC)SC2)cc1OC1CCOC1 (stereo not given) the IC50 [3] was 20 nM.

With COc1ccc(C2CNC(=O)C2)cc1OC1CCCC1 (stereo not given) [ROLIPRAM] the inhibition [16] was “inactive”, the IC50 [17] was “Not Active” and the IC50 [18] was “Not Active”. The IC50 [19] was “Not Active”, the IC50 [20] was “Not Active” and the inhibition [21] was “Active”. For the same compound, the IC50 [22] was “Not Active”.

For COc1ccc(OC)c(-c2nnc3n2N=C(c2ccc(OC)c(O[C@@H]4CCOC4)c2)CS3)c1, the inhibition [4] was “Active”, the inhibition [5] was “Active” and the inhibition [23] was 25%. It also gave an inhibition [6] of 36%, an inhibition [7] of 52% and an inhibition [8] of 49%. It also gave an inhibition [9] of 68%, an inhibition [10] of 56% and an inhibition [11] of 58%. For the same compound, the inhibition [12] was 48%, the inhibition [13] was 43% and the microsomal CLint [1] was > 300 µL/min/mg. It also gave a half-life [2] of 3 min and an EC50 [15] of 2.3 nM.

For COc1ccc(OC)c(-c2nnc3n2N=C(c2ccc(OC)c(OC4CCOC4)c2)CS3)c1 (racemic), the microsomal CLint [1] was > 300 µL/min/mg and the half-life [2] was 3 min.

With Fc1ccccc1-c1nnc2n1N=C(c1ccc(OC(F)F)c(OCC3CC3)c1)CS2 the IC50 [3] was 53 nM.

COc1ccc(C2=Nn3c(nnc3-c3ccccc3F)SC2)cc1OC1CCOC1 (stereo not given) showed an IC50 [3] of 11 nM.

With COc1ccc(OC)c(-c2nnc3n2N=C(c2ccc(OC)c(OC)c2)CS3)c1 the microsomal CLint [1] was > 300 µL/min/mg, the half-life [2] was 3 min and the IC50 ([17]; read-out: IC50) was 823 nM. For the same compound, the EC50 [15] was 18.7 nM, the IC50 [24] was 1700 nM and the IC50 [25] was 720 nM.

Compound COc1ccc(C2=Nn3c(nnc3-c3ccccc3Cl)SC2)cc1OC1CCOC1 (stereo not given) has an IC50 [3] of 9.8 nM.

With COc1ccc(OC)c(-c2nnc3ccc(-c4ccc(OC)c(O[C@H]5CCOC5)c4)nn23)c1 the microsomal CLint [1] was > 300 µL/min/mg and the half-life [2] was 3 min.

Compound COc1ccc(C2=Nn3c(nnc3-c3ccccc3OC)SC2)cc1O[C@@H]1CCOC1 has an IC50 [3] of 11 nM.

For COc1ccc(C2=Nn3c(nnc3-c3ccccc3Cl)SC2)cc1O[C@@H]1CCOC1, the IC50 [3] was 3.8 nM.

Work on COc1ccc(C2=Nn3c(nnc3-c3ccccc3Cl)SC2)cc1OC1CCCC1 yielded an IC50 [3] of 26 nM.

For COc1ccc(OC)c(-c2nnc3n2N=C(c2ccc(OC(F)F)c(OCC4CC4)c2)CS3)c1, the microsomal CLint [1] was > 300 µL/min/mg and the half-life [2] was 3 min.
